Source: article PMC6188675 (Journal of medicinal chemistry, 2013)
pIC50: −log10 of the molar value.

Tests used:
LNCaP cells = test: MTT cytotoxicity assay in LNCaP cells; format: cell-based
[1] = system: Flag-6x-histidine construct; test: Quench counter-screen; conditions: compounds tested at 10 µM
Outline: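 Run as the integrase–LEDGF/p75 AlphaScreen, with one Flag-6xhistidine construct replacing both proteins. Compound incubations were 30 min then 60 min at 4 °C. Ni-chelate donor and anti-FLAG acceptor beads were added at 20 µg/mL each for 1 h at 30 °C, kept from light. Acceptor-bead emission gave percent inhibition.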

[2] = target: IN 3'-processing catalysis (Human immunodeficiency virus type 1 group M subtype B, UniProt P12497); test: IN enzymatic assay, 3'-processing; format: biochemical, HIV-1
[3] = target: IN strand transfer catalysis (Human immunodeficiency virus type 1 group M subtype B, UniProt P12497); test: IN enzymatic assay, strand transfer; format: biochemical, HIV-1
HIV-1 = test: Antiviral MTT/MT-4 assay; format: cell-based; conditions: MT-4 cells, 13 µM

| SMILES | cytotoxicity in MTT LNCaP assay (in words) (LNCaP cells) | Quench % Inhib. [1] [%] | pIC50 [2] | pIC50 [3] | antiviral activity at maximum testable concentration (HIV-1) |
| --- | --- | --- | --- | --- | --- |
| Oc1ccc(CN2CCN(c3ccccc3)CC2)c2cccnc12 [Q3–7] | notable cell-growth inhibition | <50 | – | – | – |
| CC(=O)NC(c1ccc(N(C)C)cc1)c1cc(Cl)c2cccnc2c1O (stereo not shown) [Q1–10] | – | <50 | – | – | – |
| Cc1cccc(NCc2ccc(O)c3ncccc23)n1 [Q2–4] | – | <50 | < 4.70 | < 4.70 | – |
| Oc1ccc(CNc2ccc(C(F)(F)F)cc2)c2cccnc12 [Q2–3] | – | <50 | < 4.70 | < 4.70 | – |
| Oc1ccc(CN2CCCCC2)c2cccnc12 [Q3-1] | negligible inhibition of cell growth | <50 | – | – | – |
| CCCC(=O)NC(c1ccccc1)c1ccc2cccnc2c1O (stereo not shown) [Q1-1] | notable cytotoxicity | <50 | < 4.70 | < 4.70 | – |
| Cc1cccnc1NCc1ccc(O)c2ncccc12 [Q2–9] | – | <50 | < 4.70 | < 4.70 | – |
| CCOc1ccc(NCc2ccc(O)c3ncccc23)cc1 [Q2–12] | – | <50 | – | – | – |
| CCC(=O)NC(c1ccco1)c1cc(Cl)c2cccnc2c1O (stereo not shown) [Q1–8] | – | <50 | – | – | – |
| Cc1ccc(NCc2ccc(O)c3ncccc23)cc1C [Q2–13, 5-(((3,4-dimethylphenyl)amino)methyl)quinolin-8-ol] | – | <50 | – | – | – |
| CCC(=O)NC(c1ccccc1OC)c1ccc2cccnc2c1O (stereo not shown) [Q1–2] | notable cytotoxicity | <50 | < 4.70 | < 4.70 | – |
| Oc1ccc(CNc2ccccc2Cl)c2cccnc12 [Q2–14] | – | <50 | – | – | – |
| COc1cccc(C(NC(C)=O)c2ccc3cccnc3c2O)c1 (stereo not shown) [Q1–3] | – | <50 | < 4.70 | < 4.70 | – |
| Cc1ccccc1NCc1ccc(O)c2ncccc12 [Q2-1] | – | <50 | – | – | – |
| Oc1c(Cl)cc(Cl)c2cccnc12 [QB, 5,7-dichloroquinolin-8-ol] | – | <50 | < 4.70 | < 4.70 | – |
| Oc1ccc(Cl)c2cccnc12 [QA, 5-chloroquinolin-8-ol] | – | <50 | < 4.70 | < 4.70 | – |
| Oc1ccccc1C(Nc1nccs1)c1ccc2cccnc2c1O (stereo not shown) [Q1–12] | – | <50 | – | – | – |
| Oc1ccc(Cc2ccc(O)c3ncccc23)c2cccnc12 [Q2-2] | notable cytotoxicity | <50 | – | – | – |
| Oc1ccc(CNc2cccc(C(F)(F)F)c2)c2cccnc12 [Q2–5] | – | <50 | < 4.70 | < 4.70 | – |

| SMILES | cytotoxicity in MTT LNCaP assay (in words) (LNCaP cells) | Quench % Inhib. [1] [%] | pIC50 [2] | pIC50 [3] | antiviral activity at maximum testable concentration (HIV-1) |
| --- | --- | --- | --- | --- | --- |
| CCOCc1ccc(O)c2ncccc12 [QC, 5-(ethoxymethyl)quinolin-8-ol] | – | <50 | < 4.70 | < 4.70 | – |
| CCCC(=O)NC(c1ccc(OC)cc1)c1ccc2cccnc2c1O (stereo not shown) [Q1–11] | – | <50 | – | – | – |
| CC(=O)NC(c1ccccc1)c1cc(Cl)c2cccnc2c1O (stereo not shown) [Q1–5] | – | <50 | < 4.70 | < 4.70 | – |
| Oc1ccc(CNc2ccccc2F)c2cccnc12 [Q2–10] | – | <50 | < 4.70 | < 4.70 | – |
| CN1CCN(Cc2ccc(O)c3ncccc23)CC1 [Q3-2] | negligible inhibition of cell growth | <50 | – | – | – |
| COc1ccc(C(NC(C)=O)c2cc([N+](=O)[O-])c3cccnc3c2O)cc1OC (stereo not shown) [Q1–7] | – | <50 | – | – | – |
| CCOC(=O)C1CCCN(Cc2ccc(O)c3ncccc23)C1 (stereo not shown) [Q3–6] | – | <50 | – | – | – |
| CCC(=O)NC(c1ccc(OC)c(OC)c1)c1cc(Cl)c2cccnc2c1O (stereo not shown) [Q1–9] | – | <50 | – | – | – |
| Cc1cccc(NCc2ccc(O)c3ncccc23)c1C [Q2–6] | – | <50 | < 4.70 | < 4.70 | no antiviral activity could be detected |
| CCOC(=O)C1CCN(Cc2ccc(O)c3ncccc23)CC1 [Q3–8] | – | <50 | < 4.70 | < 4.70 | – |
| O=C(CC(Sc1cccc2cccnc12)c1ccc(F)cc1)c1cccs1 (stereo not shown) [Q5-2] | – | <50 | < 4.70 | < 4.70 | – |
| CCC(=O)NC(c1cccs1)c1cc([N+](=O)[O-])c2cccnc2c1O (stereo not shown) [Q1–6] | – | <50 | < 4.70 | < 4.70 | – |
| Cc1ccc(S(=O)(=O)NC(=O)Oc2cccc3cccnc23)cc1 [Q4-1] | low cytotoxicity | <50 | < 4.70 | < 4.70 | – |
| CCC(=O)NC(c1ccc(OC)cc1)c1cc([N+](=O)[O-])c2cccnc2c1O (stereo not shown) [Q1–4] | – | <50 | < 4.70 | < 4.70 | – |
| COc1cccc(NCc2ccc(O)c3ncccc23)c1 [Q2–7] | notable cytotoxicity | <50 | < 4.70 | < 4.70 | – |
| O=C(CC(Sc1cccc2cccnc12)c1ccc(OC(F)F)cc1)c1ccco1 (stereo not shown) [Q5-1] | – | <50 | < 4.70 | < 4.70 | – |
| Cc1ccc(NCc2ccc(O)c3ncccc23)cc1 [Q2–8, 5-((p-tolylamino)methyl)quinolin-8-ol] | – | <50 | – | – | – |
| Oc1ccc(CN2CCN(Cc3ccccc3)CC2)c2cccnc12 [Q3–9] | – | <50 | < 4.70 | < 4.70 | – |
| Cc1cccc(NCc2ccc(O)c3ncccc23)c1 [Q2–11] | – | <50 | < 4.70 | < 4.70 | – |
